# This is a sample that favours compounds with a hit; in the whole collection about 3.5% have one here.
# RGS4 act – potentiators or activators of RGS4; HEK293 M3R/inducible RGS4, carbachol calcium flux Fluo4; hits give low values; B-score at 10 µM; hit rate 0.92% among 310,000; AID 463111;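 active = B-score of the integrated calcium signal more than 4 SD below the library mean, with starting fluorescence not abnormally high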;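 note: negative B-score means reduced calcium response which marks RGS4 activation or potentiation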
#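 test system = M3R-expressing HEK293 line, RGS4 induced by doxycycline | probe or stimulus = carbachol at ECmax as muscarinic agonist stimulus | timing = dye loading 30 min 37 °C, buffer rest 30 min RT | signal = calcium dye Fluo4 fluorescence | evaluation = B score from integrated fluorescence ratio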
# RGS4 inh – human RGS4 inhibition; P49798; HEK293 M3R/RGS4 inducible, Fluo-4 calcium flux; hits give high values; triggered by carbachol at its EC20; B-score at 10 µM; hit rate 0.45% among 310,000; AID 463165;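 active = B-score, a plate-corrected calcium signal, over three deviations above library mean, with baseline fluorescence within five deviations of library mean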;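 note: RGS4 expression induced by doxycycline in cells with stable M3 receptor; B-score is computed from the integrated fluorescence ratio over baseline after carbachol; higher B-score means a larger calcium signal and so more RGS4 inhibition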
# Target sequence (P49798 whole entry, looked up): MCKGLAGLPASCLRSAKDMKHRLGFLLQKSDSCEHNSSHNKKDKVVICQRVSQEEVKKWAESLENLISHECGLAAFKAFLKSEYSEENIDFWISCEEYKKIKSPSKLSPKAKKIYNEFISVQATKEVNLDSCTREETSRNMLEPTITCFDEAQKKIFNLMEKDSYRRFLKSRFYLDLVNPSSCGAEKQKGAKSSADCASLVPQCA
# MrgX1 allo act – human MrgX1 positive allosteric modulation, primary screen | hit rate 0.63% among 310,000 | Q96LB2 | B-score at 10 µM | MrgX1-HEK293, Fluo-4 calcium flux, FDSS; hits give high values | AID 588675;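 active = plate-corrected calcium response at least 3 library SD above typical, normal starting fluorescence, not activating the receptor alone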;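 note: compound read alongside a low EC10 to EC30 dose of BAM8-22 agonist; peak minus trough fluorescence over baseline measured at the second addition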
# Target sequence (Q96LB2 whole entry, looked up): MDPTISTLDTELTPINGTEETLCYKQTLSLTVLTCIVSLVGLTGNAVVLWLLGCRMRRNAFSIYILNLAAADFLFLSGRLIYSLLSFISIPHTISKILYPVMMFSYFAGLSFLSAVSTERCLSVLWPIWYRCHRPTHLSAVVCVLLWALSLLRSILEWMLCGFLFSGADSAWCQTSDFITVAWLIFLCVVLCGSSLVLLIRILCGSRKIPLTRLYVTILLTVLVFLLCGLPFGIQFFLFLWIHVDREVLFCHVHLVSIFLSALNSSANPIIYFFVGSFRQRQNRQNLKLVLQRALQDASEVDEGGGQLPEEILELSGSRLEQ
# MrgX1 antag – human MrgX1 receptor antagonism, primary screen; B-score at 10 µM; hit rate 1.3% among 310,000; MRGX1-HEK293 calcium flux, Fluo-4, BAM8-22 antagonism; hits give low values; Q96LB2;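 active = calcium-response B-score plate-corrected more than 3 library SD below zero, starting fluorescence within 5 deviations, no agonist response on first addition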;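 note: peak minus trough fluorescence over baseline after final BAM8-22 challenge near maximal dose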
# MrgX1 agonist – agonists of human MrgX1 receptor | B-score at 10 µM | Q96LB2 | hit rate 0.44% among 310,000 | MrgX1-HEK293 cells, Fluo-4 calcium fluorescence, agonist mode; hits give high values;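 active = calcium response B-score plate-corrected fluorescence ratio at least 3 library SD, with starting fluorescence B-score inside 5 SD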
#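 Material – MrgX1-expressing HEK293 cells · Input – 15,000 cells seeded per well · Dosing – compound as first of three additions · Times – overnight seeding, then 1 h dark dye loading · Measured by – kinetic Fluo-4 NW fluorescence of intracellular calcium · Read-out – B-scored fluorescence response ratio · Benchmarks – positive and negative control wells on each plate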
# * hit, by the source's call; i = inactive; . = no result given.
SMILES,RGS4 act,RGS4 inh,MrgX1 allo act,MrgX1 antag,MrgX1 agonist
Cc1cc(C(=O)CS(=O)(=O)c2ccc(F)cc2)cc(C)c1O,i,i,i,i,i
Nc1nc(Cl)nc(N(c2ccccc2)c2ccccc2)n1,i,i,i,i,i
O=C1Nc2ccccc2C1=Nc1cccc([N+](=O)[O-])c1,i,i,i,i,i
O=C(CCc1ccccc1)Nc1nc2n(n1)C(c1ccc(Cl)cc1)CC(=O)N2 (stereo not drawn),i,i,i,i,i
CCNS(=O)(=O)c1ccc(CCC(=O)NCc2ccc3c(c2)OCO3)cc1,i,i,i,i,i
N#CCCN(C(=O)COC(=O)c1ccc(CNS(=O)(=O)c2ccc(F)c(Cl)c2)cc1)c1ccc(F)cc1,-8.8*,i,i,i,i
CCC1=C(OC(=O)N(CC)CC)N2C(=O)OC(=NCCOC)[C@]2(Cc2ccccc2)[C@H]2C1=CC[C@H]1C(=O)NC(=O)[C@H]12,i,i,i,i,i
Cc1c2cnn(CC(=O)NCCN3CCOCC3)c(=O)c2c(C)n1Cc1ccc(F)cc1,i,i,i,-5.8*,i
Cc1ccc(C(=O)NC(=S)NNC(=O)COc2ccccc2C)cc1,-8.7*,i,i,i,i
CCc1ccccc1NC(=S)N1N=CCC1c1ccccc1 (stereo not drawn),i,i,i,i,37*
N/C(=N\OC(=O)c1ccc(Cl)c(Cl)c1)c1cccc(CSc2ccccn2)c1,-7.5*,i,i,i,i
Cc1cc(C)n(CCNC(=O)c2ccco2)n1,i,i,i,i,i
CC(C)[N+](C)(C)CC#CC(O)(c1ccccc1)c1ccccc1,-7.8*,i,i,i,i
CC(=O)N=c1sc2ccccc2n1C,i,i,i,i,i
CC(OC(=O)c1ccc(=O)n(Cc2ccccc2)n1)C(=O)Nc1cccc(Cl)c1 (stereo not drawn),i,i,i,-5.3*,i
COc1cccc(-c2cc(C(=O)N3CCN(c4ncccn4)CC3)c3ccccc3n2)c1,-7*,i,i,i,i
CCC(C)Nc1nc2c(C)cccn2c(=O)c1C=Nc1ccc(OC)cc1 (stereo not drawn),i,i,i,i,i
CSc1ncc(C(=O)Nc2ccc(Br)cn2)c(C)n1,i,i,i,i,i
O=C(Cn1ccnc1[N+](=O)[O-])NCc1ccccc1,-7.7*,i,i,i,i
CCCc1cc(-c2[nH]ncc2-c2ccc3c(c2)OCCCO3)c(O)cc1O,-7.9*,i,i,i,i
C=CCC(C)(NCc1ccccc1)c1ccc(C)cc1 (stereo not drawn),i,i,7.6*,i,i
Cc1ccc(-n2ncc3c(N4CCCC4)ncnc32)c(C)c1,i,i,i,i,i
Cc1ccsc1/C=C/c1ccc2cccc(O)c2n1,i,i,i,-5*,i
COc1ccccc1Nc1nc(N)nc(CN2CCN(c3ccccc3)CC2)n1,i,i,i,i,i
Cc1ccccc1CN1C(=O)C(C)S/C1=N/N=C/c1ccco1 (stereo not drawn),i,i,13*,i,i
SMILES,RGS4 act,RGS4 inh,MrgX1 allo act,MrgX1 antag,MrgX1 agonist
O=C(NC1(C(F)(F)F)C(=O)Nc2c1c(=O)[nH]c(=O)n2Cc1ccccc1)c1ccc(Cl)cc1 (stereo not drawn),i,i,i,i,i
CCOc1cc(/C=C2/C(=O)ON=C2C)ccc1O,i,i,i,i,33*
CCCCCCC[N+](CC)(CC)CCCCc1ccc(Cl)cc1,.,.,i,i,i
O=C(Nc1ccon1)c1csc2c1CCCC2,i,i,i,i,i
COc1cccc(CNC(=O)CCC2CCCN(C3CCOCC3)C2)c1 (stereo not drawn),i,i,i,i,i
O=c1c2ccc([N+](=O)[O-])cc2ncn1CCOc1ccc(Cl)cc1,-8.2*,i,i,i,i
N=C1S/C(=C\c2ccco2)C(=O)N1c1nccs1,i,i,i,i,48*
Cc1ccc(-n2cc(CN3CCCN(C=O)CC3)c(-c3ccc(F)cc3)n2)cc1,i,i,11*,i,i
COC1CCCN(C(=O)c2ccc(OC3CCN(S(=O)(=O)N(C)C)CC3)cc2)C1 (stereo not drawn),i,i,i,i,i
CC(C)CCN1C(=O)c2ccc(C(=O)NCc3ccccn3)cc2C1=O,i,i,i,i,i
Cc1cc(NS(=O)(=O)c2ccc(NC(=S)NC(=O)c3cccc(S(=O)(=O)N(C)C)c3)cc2)no1,i,i,14*,i,i
COC(=O)c1ccc(Cn2nc(C)c([N+](=O)[O-])c2C)o1,i,i,i,i,i
CCc1nnc(NC(=O)CN2CCN(Cc3ccc(F)cc3)CC2)s1,i,i,i,i,i
CC1(C)C=Cc2cc(-c3coc4cc(O)cc(O)c4c3=O)cc(O)c2O1,i,i,i,-5.3*,i
CC(C)CNC(=O)c1cc(S(=O)(=O)N2CCOCC2)ccc1N1CCCC1,i,i,i,i,i
Oc1ccc(N=Nc2cccc(Cl)c2)cc1C=Nc1ccc(N2CCOCC2)cc1,i,8.7*,.,.,.
CCOC(=O)N1CCN(S(=O)(=O)c2ccc(C(=O)N(CCCN(C)C)c3nc4c(C)c(C)ccc4s3)cc2)CC1,i,i,i,i,i
O=C(Cc1c(F)c(F)c(F)c(F)c1F)Nc1nc(-c2ccccc2)cs1,-7.1*,i,i,i,i
CN(C)CCCNc1ncnc2scc(-c3ccccc3)c12,i,i,i,i,i
C/C(=N\Nc1ccc([N+](=O)[O-])cc1)c1ccc(O)cc1,i,i,i,-5.6*,i
COC(=O)c1ccc(C(=O)N(C)C2CCCN(Cc3ccccc3F)C2)cc1 (stereo not drawn),i,i,i,i,i
O=C(NNC(=O)c1ccc([N+](=O)[O-])cc1Cl)c1ccncc1,i,i,i,i,i

# Screening data: PubChem, Johns Hopkins Ion Channel Center
